In ChEMBL document CHEMBL3870319, “Synthesis and biological evaluation of rhein amides as inhibitors of osteoclast differentiation and bone resorption” (Eur J Med Chem, 2016):
Activity calls are given as the source filed them. The rule behind the calls is not given here.

Assays:
[1] = Cytotoxicity against C57/BL6 mouse primary BMDM assessed as cell viability at 5 uM after 2 days in presence of M-CSF by MTT assay relative to control; assay type: toxicity; conditions: primary bone marrow-derived macrophages (BMDM), read-out: Activity
In short: (§1)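 Primary BMMs were obtained by flushing femur and tibia marrow of 4-week-old male C57BL/6 mice, culturing it overnight, then expanding the non-adherent cells with 30 ng/mL M-CSF to 90% confluence. They were seeded at 3×10^3 cells/well in full α-MEM with 30 ng/mL M-CSF. Next day, compound was added in triplicate for two days. MTT (5 mg/mL) was added for 2 h at 37°C, crystals were dissolved in DMSO, and OD was read at 570 nm. Viability is relative to untreated control (100%).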

[2] = (§2) Inhibition of RANKL/M-CSF-induced osteoclastogenesis in C57/BL6 mouse primary BMDM assessed as reduction in TRAP activity using pNPP as substrate after 2 days by colorimetric assay; assay type: functional
In short: (§3)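 BMMs at 3×10^3 cells/well exposed to 30 ng/mL M-CSF plus 50 ng/mL RANKL with compound in triplicate for two days. PBS-washed cells lysed 15 min at 37°C; lysate incubated 45 min with p-NPP in presence of disodium tartrate, stopped with NaOH, OD read at 405 nm, normalized to BCA protein; inhibition relative to control.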

[3] = Induction of C57/BL6 mouse primary BMDM proliferation assessed at 5 uM after 2 days by MTT assay relative to control; conditions: 48 h
In short: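 BMMs from femur/tibia marrow of 4-week-old male C57BL/6 mice, expanded in α-MEM/10% FBS with 30 ng/mL M-CSF. Seeded at 3×10^3 cells/well, treated next day in triplicate for two days with M-CSF present. MTT (5 mg/mL stock) for 2 h at 37°C, crystals dissolved in DMSO, OD 570 nm; viability relative to untreated control.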

BMDM [4] = test: Inhibition of RANKL/M-CSF-induced osteoclastogenesis in C57/BL6 mouse primary BMDM assessed reduction in TRAP-positive multinucleated cells at 5 uM after 5 days; assay type: functional
In short: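 Mouse C57BL/6 BMMs were adhered overnight in M-CSF medium, then cultured with 30 ng/mL M-CSF plus 50 ng/mL RANKL and compound for five days, with medium changed every two days. Cells were TRAP-stained with a leukocyte acid phosphatase kit, and TRAP-positive cells with ≥3 nuclei were counted as osteoclasts. Counts are expressed as percent of control, from at least three experiments.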

Mus musculus [5] = species on record: Mus musculus; test: Inhibition of RANK/RANKL/NFATc1 signalling pathway in M-CSF-stimulated C57/BL6 mouse primary BMDM assessed as reduction in c-FOS mRNA level at 5 uM by qRT-PCR analysis
In short: (§4)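 BMMs treated with M-CSF and/or RANKL alone or with 5 µM compound; mRNA for NFATc1, c-fos, TRAP, MMP-9 and cathepsin K measured by SYBR Green qRT-PCR, normalized to β-actin, expressed as fold change versus control cells; mean ± S.D. of triplicate measurements per cDNA sample.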

Mus musculus [6] = species on record: Mus musculus; test: Inhibition of RANK/RANKL/NFATc1 signalling pathway in M-CSF-stimulated C57/BL6 mouse primary BMDM assessed as reduction in MMP9 mRNA level at 5 uM by qRT-PCR analysis; in short: as §4
BMDM [7] = test: Inhibition of RANKL/M-CSF-induced bone resorption of osteoclast in C57/BL6 mouse primary BMDM cultured on bovine femur bone slices assessed as reduction in bone resorption area at 5 uM after 5 days by toluidine blue staining based microscopy; assay type: functional
In short: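 BMMs seeded on bovine femur bone slices; next day induced with 30 ng/mL M-CSF plus 50 ng/mL RANKL with compound for five days, medium changed every two days. Cells fixed in 2.5% glutaraldehyde, slices stained with 0.5% toluidine blue, imaged at 200×; pit area from three random fields per slice, expressed as % of control.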

BMDM [8] = test: as §2; assay type: functional; in short: as §3
Mus musculus [9] = species on record: Mus musculus; test: Inhibition of RANK/RANKL/NFATc1 signalling pathway in M-CSF-stimulated C57/BL6 mouse primary BMDM assessed as reduction in NFATc1 mRNA level at 5 uM by qRT-PCR analysis; in short: as §4
Mus musculus [10] = species on record: Mus musculus; test: Cytotoxicity against C57/BL6 mouse MSC assessed as reduction in cell viability at 5 uM after 2 days in presence of M-CSF by MTT assay; assay type: toxicity; conditions: 48 h
In short: (§5)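 MTT viability in MC3T3-E1 preosteoblasts (ATCC) or C57BL/6-derived mouse MSCs grown in α-MEM with 10% FBS and penicillin/streptomycin at 37°C, 5% CO2. Compound at indicated concentrations for 2 days, then MTT read. Viability expressed relative to control, mean ± SD of triplicates.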

Mus musculus [11] = species on record: Mus musculus; test: Inhibition of RANK/RANKL/NFATc1 signalling pathway in M-CSF-stimulated C57/BL6 mouse primary BMDM assessed as reduction in TRAP mRNA level at 5 uM by qRT-PCR analysis; in short: as §4
Mus musculus [12] = species on record: Mus musculus; test: Cytotoxicity against mouse MC3T3-E1 cells assessed as reduction in cell viability at 5 uM after 2 days in presence of M-CSF by MTT assay; assay type: toxicity, cell-based; conditions: mc3t3-e1, 48 h; in short: as §5
Mus musculus [13] = species on record: Mus musculus; test: Inhibition of RANK/RANKL/NFATc1 signalling pathway in M-CSF-stimulated C57/BL6 mouse primary BMDM assessed as reduction in cathepsin K mRNA level at 5 uM by qRT-PCR analysis; in short: as §4
Mus musculus [14] = species on record: Mus musculus; test: Cytotoxicity against C57/BL6 mouse primary BMDM assessed as cell viability at 7.5 uM after 2 days in presence of M-CSF by MTT assay; assay type: toxicity; conditions: 48 h; in short: as §1

For CC(=O)Oc1cccc2c1C(=O)c1c(OC(C)=O)cc(C(=O)Nc3cc(C(F)(F)F)ccn3)cc1C2=O, which viability at 48 h, 5 µM [1] is on record?
The viability at 48 h, 5 µM was 37%.

With CC(=O)Oc1cccc2c1C(=O)c1c(OC(C)=O)cc(C(=O)Nc3ccc(C)cc3)cc1C2=O as the compound, how does the viability at 48 h, 5 µM [1] read?
The viability at 48 h, 5 µM was 28%.

With O=C(Nc1ccccc1)c1cc(O)c2c(c1)C(=O)c1cccc(O)c1C2=O as the compound, how does the viability at 48 h, 5 µM [1] read?
The viability at 48 h, 5 µM was 53%.

For Cc1ccc(NC(=O)c2cc(O)c3c(c2)C(=O)c2cccc(O)c2C3=O)cc1, which viability at 48 h, 5 µM [1] is on record?
Its viability at 48 h, 5 µM is 62%.

For Cc1cc(O)c2c(c1)C(=O)c1cc(O)cc(O)c1C2=O [EMODIN], which “inhibition (INH)” value [2] is on record?
Its value is 45%.

What about the Activity [3] of the same compound?
The Activity was “Non-Toxic”.

What about the viability at 48 h, 5 µM [1] of the same compound?
The viability at 48 h, 5 µM was 109%.

And the inhibition (BMDM [4])?
Its inhibition is “Active”.

Which results are given for CC1CCN(C(=O)c2cc(O)c3c(c2)C(=O)c2cccc(O)c2C3=O)CC1?
inhibition (INH) [2]: 0%; viability at 48 h, 5 µM [1]: 103%

What does the source list for CC(C)(O)C1CCN(C(=O)c2cc(O)c3c(c2)C(=O)c2cccc(O)c2C3=O)CC1?
inhibition (INH) [2]: 65%; viability at 48 h, 5 µM [1]: 92%

Which viability at 48 h, 5 µM [1] does the source give for CC(=O)Oc1cccc2c1C(=O)c1c(OC(C)=O)cc(C(=O)Nc3ccc(C(F)(F)F)cn3)cc1C2=O here?
Its viability at 48 h, 5 µM is 35%.

With O=C(Nc1ccc(C(F)(F)F)cn1)c1cc(O)c2c(c1)C(=O)c1cccc(O)c1C2=O as the compound, how does the viability at 48 h, 5 µM [1] read?
The viability at 48 h, 5 µM was 49%.

For O=C(Nc1ccc(C(F)(F)F)cc1)c1cc(O)c2c(c1)C(=O)c1cccc(O)c1C2=O, which viability at 48 h, 5 µM [1] is on record?
The viability at 48 h, 5 µM was 57%.

With CC(=O)Oc1cccc2c1C(=O)c1c(OC(C)=O)cc(C(=O)N3CCC(C)CC3)cc1C2=O as the compound, how does the viability at 48 h, 5 µM [1] read?
The viability at 48 h, 5 µM was 8%.

For O=C1c2cccc(O)c2C(=O)c2c(O)cc(C(=O)N3CCC(CO)CC3)cc21, which “inhibition (INH)” value [2] is on record?
Its value is 85%.

What about the viability at 48 h, 5 µM [1] of the same compound?
The viability at 48 h, 5 µM was 79%.

Which viability at 48 h, 5 µM [1] does the source give for CC(=O)Oc1cccc2c1C(=O)c1c(OC(C)=O)cc(C(=O)Nc3ccccc3)cc1C2=O here?
Its viability at 48 h, 5 µM is 28%.

Which “inhibition (INH)” value [2] does the source give for O=C(O)c1cc(O)c2c(c1)C(=O)c1cccc(O)c1C2=O [RHEIN] here?
The value was 47%.

What about the Activity [3] of the same compound?
The Activity was “Non-Toxic”.

And the viability at 48 h, 5 µM [1]?
The viability at 48 h, 5 µM was 97%.

Which viability at 48 h, 5 µM [1] does the source give for CC(=O)Oc1cccc2c1C(=O)c1c(OC(C)=O)cc(C(=O)Nc3ccc(C(F)(F)F)cc3)cc1C2=O here?
The viability at 48 h, 5 µM was 51%.

For CC(=O)Oc1cccc2c1C(=O)c1c(OC(C)=O)cc(C(=O)Nc3ccc(C)c(Cl)c3)cc1C2=O, which “inhibition (INH)” value [2] is on record?
Its value is 0%.

And the viability at 48 h, 5 µM [1]?
Its viability at 48 h, 5 µM is 75%.

Which inhibition (Mus musculus [5]) does the source give for O=C1c2cccc(O)c2C(=O)c2c(O)cc(C(=O)N3CCC(N4CCOCC4)CC3)cc21 here?
The inhibition was “Active”.

And the inhibition (Mus musculus [6])?
The inhibition was “Active”.

What about the inhibition (BMDM [7]) of the same compound?
The inhibition was “Active”.

What about the inhibition (BMDM [8]) of the same compound?
Its inhibition is “Dose-dependent effect”.

And the “inhibition (INH)” value [2]?
Its value is 98%.

And the inhibition (Mus musculus [9])?
The inhibition was “Active”.

And the viability at 48 h, 5 µM [1]?
The viability at 48 h, 5 µM was 92%.

What about the Activity (Mus musculus [10]) of the same compound?
The Activity was “Non-Toxic”.

And the inhibition (BMDM [4])?
The inhibition was “Active”.

What about the inhibition (Mus musculus [11]) of the same compound?
Its inhibition is “Active”.

And the Activity (Mus musculus [12])?
The Activity was “Non-Toxic”.

What about the inhibition (Mus musculus [13]) of the same compound?
The inhibition was “Active”.

What about the Activity (Mus musculus [14]) of the same compound?
The Activity was “Non-Toxic”.

For CC(=O)Oc1cccc2c1C(=O)c1c(OC(C)=O)cc(C(=O)Nc3ccc(C(F)(F)F)cc3Cl)cc1C2=O, which viability at 48 h, 5 µM [1] is on record?
The viability at 48 h, 5 µM was 17%.

Which viability at 48 h, 5 µM [1] does the source give for O=C(Nc1ccc(C(F)(F)F)cc1Cl)c1cc(O)c2c(c1)C(=O)c1cccc(O)c1C2=O here?
The viability at 48 h, 5 µM was 17%.

For CN1CCN(C(=O)c2cc(O)c3c(c2)C(=O)c2cccc(O)c2C3=O)CC1, which “inhibition (INH)” value [2] is on record?
The value was 0%.

What about the viability at 48 h, 5 µM [1] of the same compound?
Its viability at 48 h, 5 µM is 122%.

With CCN1CCN(C(=O)c2cc(O)c3c(c2)C(=O)c2cccc(O)c2C3=O)CC1 as the compound, how does the viability at 48 h, 5 µM [1] read?
The viability at 48 h, 5 µM was 24%.

With O=C(NCCN1CCOCC1)c1cc(O)c2c(c1)C(=O)c1cccc(O)c1C2=O as the compound, how does the viability at 48 h, 5 µM [1] read?
The viability at 48 h, 5 µM was 15%.
